According to ChEMBL document CHEMBL4257585, “Structure-Activity Relationships of Photoswitchable Diarylethene-Based β-Hairpin Peptides as Membranolytic Antimicrobial and Anticancer Agents” (J Med Chem, 2018):
In brackets after ≈: the same amount, converted by molar mass. Non-standard residues stand in square brackets, D forms with d. Residues, ends and D or L forms follow the SMILES beside them. Orn = NCCC[C@H](N)C(=O)O

Columns and labels:
HeLa = experiment: Cytotoxicity against human HeLa cells assessed as reduction in cell viability after 24 hrs by MTT assay; type: functional, cell-based
Summary of the method: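 HeLa cells seeded at about 5 × 10^4 cells/mL in DMEM with 10% FBS, 2 mM glutamine, gentamicin; 24 h adaptation (37 °C, 5% CO2), then 24 h peptide exposure. MTT 4 h, formazan in DMSO read at 570 nm. 2-fold series 256–0.5 (open) or 512–1 μg/mL (closed), four repetitions; IC50 extrapolated from killing curves. Closed form handled in dim light.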

[1] = Hemolytic activity against human RBC assessed as hemolysis after 30 mins by colorimetric method; type: ADME, cell-based, Erythrocyte; settings: human red blood cells (erythrocytes)
Summary of the method: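 Human erythrocytes washed twice in isotonic 172 mM Tris-HCl, pH 7.6; peptides dissolved in DMSO, diluted in buffer, two independent 10-step 2-fold series from 256 or 192 μg/mL. HC50 extrapolated as 50% hemolysis concentration.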

Bacillus subtilis = experiment: Antimicrobial activity against Bacillus subtilis DSM 347 after 22 hrs by resazurin dye based spectrophotometry; type: functional; settings: DSM 347, 22 h
Summary of the method: (§1)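 2-fold broth microdilution in Mueller–Hinton medium; peptide stocks 1024 μg/mL in 50% ethanol. Exponential-phase cultures diluted to OD550 0.2, then 1:100 (B. subtilis) or 1:1000 (E. coli), giving 5 × 10^5 CFU/mL per well. Incubated 22 h, 37 °C, static; then resazurin (0.2 mg/mL solution) added for 2 h at 37 °C, read visually and spectrophotometrically. Tested in both photoforms.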

[2] = Selective ratio of HC50 for human RBC to IC50 for human HeLa cells; type: toxicity; settings: human red blood cells versus HeLa cells
Summary of the method: (§2)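 Ratio of HC50 (RBC) to HeLa IC50 or to MIC against B. subtilis or E. coli; values measured in mg/mL and recalculated to μM, 2-fold dilution without curve fitting, accuracy within a factor of 2.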

[3] = Therapeutic index, ratio of HC50 for human RBC to MIC for Bacillus subtilis DSM 347; type: toxicity; settings: human red blood cells versus Bacillus subtilis DSM 347; summary of the method: as §2
Escherichia coli = experiment: Antimicrobial activity against Escherichia coli DSM 1103 after 22 hrs by resazurin dye based spectrophotometry; type: functional; settings: DSM 1103, 22 h; summary of the method: as §1
[4] = Therapeutic index, ratio of HC50 for human RBC to MIC for Escherichia coli DSM 1103; type: toxicity; settings: human red blood cells versus Escherichia coli DSM 1103; summary of the method: as §2

| MIC (Bacillus subtilis) | MIC (Escherichia coli) | SMILES | IC50 (HeLa) | HC50 at 0.5 h [1] | selectivity ratio [2] | selectivity ratio [3] | selectivity ratio [4] |
| --- | --- | --- | --- | --- | --- | --- | --- |
| 1 µM (≈ 1.78 µg/mL) | 36 µM (≈ 64 µg/mL) | CC(C)C[C@@H]1NC(=O)[C@H](CCCCN)NC(=O)[C@H](C(C)C)NC(=O)C2=CC3=C4CCCC4=C4C=C(S[C@]4(C)[C@@]3(C)S2)C(=O)[C@H]2CCCN2C(=O)[C@H](CC(C)C)NC(=O)[C@H](CCCCN)NC(=O)[C@H](C(C)C)NC(=O)[C@H](CCCCN)NC(=O)[C@H](CC(C)C)NC(=O)[C@@H]2CCCN2C(=O)[C@@H](Cc2ccccc2)NC(=O)[C@H](C(C)C)NC(=O)[C@H](CCCCN)NC1=O | 28 µM | 37 µM | 1.3 | 37 | 1 |
| 12 µM (≈ 15.8 µg/mL) | 195 µM (≈ 256 µg/mL) | CC(C)[C@@H]1NC(=O)[C@H](CCCN)NC(=O)[C@H]([C@H](O)C(C)C)NC(=O)C2=CC3=C4CCCC4=C4C=C(S[C@]4(C)[C@@]3(C)S2)C(=O)[C@H]2CCCN2C(=O)[C@H](C(C)C)NC(=O)[C@H](CCCN)NC(=O)[C@H]([C@H](O)C(C)C)NC(=O)[C@@H]2CCCN2C(=O)[C@@H](Cc2ccccc2)NC1=O | 293 µM | 160 µM | 0.5 | 13.3 | 0.8 |
| 2 µM (≈ 2.56 µg/mL) | 100 µM (≈ 128 µg/mL) | Cc1sc2cc1C1=C(CCC1)c1cc(sc1C)C(=O)[C@H]1CCCN1C(=O)[C@H](C(C)C)NC(=O)[C@H](CCCN)N(C)C(=O)[C@H](C(C)C)NC(=O)[C@@H]1CCCN1C(=O)[C@@H](Cc1ccccc1)N(C)C(=O)[C@H](C(C)C)NC(=O)[C@H](CCCN)NC(=O)[C@H](C(C)C)NC2=O | 25 µM | 59 µM | 2.4 | 29.5 | 0.6 |
| 3 µM (≈ 3.89 µg/mL) | 12 µM (≈ 15.5 µg/mL) | CC(C)C[C@@H]1NC(=O)[C@H](CCCN)NC(=O)[C@H](CCCN)NC(=O)C2=CC3=C4CCCC4=C4C=C(S[C@]4(C)[C@@]3(C)S2)C(=O)[C@H]2CCCN2C(=O)[C@H](CC(C)C)NC(=O)[C@H](CCCN)NC(=O)[C@H](C(C)C)NC(=O)[C@@H]2CCCN2C(=O)[C@@H](Cc2ccccc2)NC1=O | 12 µM | 17 µM | 1.4 | 5.7 | 1.4 |
| 4 µM (≈ 5.52 µg/mL) | 92 µM (≈ 127 µg/mL) | Cc1sc2cc1C1=C(CCC1)c1cc(sc1C)C(=O)[C@H]1CCCN1C(=O)[C@H](Cc1ccc(O)cc1)NC(=O)[C@H](CCCN)NC(=O)[C@H](C(C)C)NC(=O)[C@@H]1CCCN1C(=O)[C@@H](Cc1ccccc1)NC(=O)[C@H](Cc1ccc(O)cc1)NC(=O)[C@H](CCCN)NC(=O)[C@H](C(C)C)NC2=O | 23 µM | 4 µM | 0.2 | 1 |  |
| 1 µM (≈ 2.68 µg/mL) | 23 µM (≈ 61.7 µg/mL) | Cc1sc2cc1C1=C(CCC1)c1cc(sc1C)C(=O)[C@H]1CCCN1C(=O)[C@H](C(C)C)NC(=O)[C@H](CCCN)NC(=O)[C@H](C(C)C)NC(=O)[C@@H]1CCCN1C(=O)[C@@H](Cc1ccccc1)NC(=O)[C@H](C(C)C)NC(=O)[C@H](CCCN)NC(=O)[C@H](CCCn1cc(COCc3cn(CCC[C@@H]4NC(=O)c5cc(c(C)s5)C5=C(CCC5)c5cc(sc5C)C(=O)[C@H]5CCCN5C(=O)[C@H](C(C)C)NC(=O)[C@H](CCCN)NC(=O)[C@H](C(C)C)NC(=O)[C@@H]5CCCN5C(=O)[C@@H](Cc5ccccc5)NC(=O)[C@H](C(C)C)NC(=O)[C@H](CCCN)NC4=O)nn3)nn1)NC2=O | 23 µM | 1 µM |  | 1 |  |
| 3 µM (≈ 8.32 µg/mL) | 48 µM (≈ 133 µg/mL) | Cc1sc2cc1C1=C(CCC1)c1cc(sc1C)C(=O)[C@H]1CCCN1C(=O)[C@H](C(C)C)NC(=O)[C@H](CCCN)NC(=O)[C@H](C(C)C)NC(=O)[C@H](CCCn1cc(COCc3cn(CCC[C@H]4C(=O)N[C@@H](C(C)C)C(=O)N[C@@H](CCCN)C(=O)N[C@@H](C(C)C)C(=O)N5CCC[C@@H]5C(=O)c5cc(c(C)s5)C5=C(CCC5)c5cc(sc5C)C(=O)N[C@@H]([C@H](O)C(C)C)C(=O)N[C@@H](CCCN)C(=O)N[C@@H](C(C)C)C(=O)N[C@H](Cc5ccccc5)C(=O)N4C)nn3)nn1)N(C)C(=O)[C@@H](Cc1ccccc1)NC(=O)[C@H](C(C)C)NC(=O)[C@H](CCCN)NC(=O)[C@H]([C@H](O)C(C)C)NC2=O | 24 µM | 1 µM |  | 0.3 |  |

More lines, now with the values behind:

| SMILES | MIC (Bacillus subtilis) | MIC (Escherichia coli) | IC50 (HeLa) | HC50 at 0.5 h [1] | selectivity ratio [2] | selectivity ratio [3] | selectivity ratio [4] |
| --- | --- | --- | --- | --- | --- | --- | --- |
| CC[C@H](C)[C@@H]1NC(=O)c2cc(c(C)s2)C2=C(CCC2)c2cc(sc2C)C(=O)[C@H]2CCCN2C(=O)[C@H]([C@@H](C)CC)NC(=O)[C@H](CCCN)NC(=O)[C@H](CC(C)C)NC(=O)[C@H](CC(C)C)N(C)C(=O)[C@@H](Cc2ccccc2)NC(=O)[C@H]([C@@H](C)CC)NC(=O)[C@H](CCCN)NC1=O | 2 µM (≈ 2.68 µg/mL) | 96 µM (≈ 129 µg/mL) | 3 µM | 3 µM | 1 | 1.5 |  |
| Cc1sc2cc1C1=C(CCC1)c1cc(sc1C)C(=O)[C@H]1CCCN1C(=O)[C@H](C(C)C)NC(=O)[C@H](CCCCN)NC(=O)[C@H](C(C)C)NC(=O)[C@H](CC(C)C)NC(=O)[C@@H](CCCCN)NC(=O)[C@@H]1CCCN1C(=O)[C@@H](Cc1ccccc1)NC(=O)[C@H](C(C)C)NC(=O)[C@H](CCCCN)NC(=O)[C@H](CC(C)C)NC(=O)[C@H](CCCCN)NC(=O)[C@H](C(C)C)NC2=O | 1 µM (≈ 1.76 µg/mL) | 9 µM (≈ 15.9 µg/mL) | 3 µM | 1 µM | 0.3 | 1 | 0.1 |
| Cc1sc2cc1C1=C(CCC1)c1cc(sc1C)C(=O)[C@H]1CCCN1C(=O)[C@H]([C@H](O)C(C)C)NC(=O)[C@H](CCCN)NC(=O)[C@H](C(C)C)NC(=O)[C@@H]1CCCN1C(=O)[C@@H](Cc1ccccc1)NC(=O)[C@H](C(C)C)NC(=O)[C@H](CCCN)NC(=O)[C@H](C(C)C)NC2=O | 2 µM (≈ 2.57 µg/mL) | 100 µM (≈ 128 µg/mL) | 31 µM | 39 µM | 1.3 | 25 | 0.4 |
| CC(C)C[C@@H]1NC(=O)[C@H](CCCN)NC(=O)[C@H](C(C)C)NC(=O)[C@@H]2CCCN2C(=O)[C@@H](Cc2ccccc2)NC(=O)[C@H](CC(C)C)NC(=O)[C@H](CCCN)NC(=O)[C@H](C(C)C)NC(=O)[C@@H]2CCCN2C(=O)[C@@H](Cc2ccccc2)NC1=O (cyclo(V[Orn]L[dF]PV[Orn]L[dF]P)) [listing 1 of 2 here] |  |  | 3.5 µM | 10.5 µM |  |  |  |
| CCCCN1C(=O)[C@@H](Cc2ccccc2)NC(=O)[C@H](CC(C)C)NC(=O)[C@H](CCCN)NC(=O)[C@H]([C@@H](C)CC)NC(=O)c2cc(c(C)s2)C2=C(CCC2)c2cc(sc2C)C(=O)[C@H]2CCCN2C(=O)[C@H](CC(C)C)NC(=O)[C@H](CCCN)NC(=O)[C@H]([C@@H](C)CC)NC(=O)[C@@H]1CC(C)C | 12 µM (≈ 16.6 µg/mL) | 93 µM (≈ 128 µg/mL) | 4 µM | 3 µM | 0.8 | 0.3 |  |
| CC(C)C[C@@H]1NC(=O)[C@H](CCCN)NC(=O)[C@H](C(C)C)NC(=O)[C@@H]2CCCN2C(=O)[C@@H](Cc2ccccc2)NC(=O)[C@H](CC(C)C)NC(=O)[C@H](CCCN)NC(=O)[C@H](C(C)C)NC(=O)[C@@H]2CCCN2C(=O)[C@@H](Cc2ccccc2)NC1=O (cyclo(V[Orn]L[dF]PV[Orn]L[dF]P)) [listing 2 of 2 here] | 1.8 µM (≈ 2.05 µg/mL) | 28 µM (≈ 32 µg/mL) |  |  |  |  |  |
| Cc1sc2cc1C1=C(CCC1)c1cc(sc1C)C(=O)[C@H]1CCCN1C(=O)[C@H](CC(C)C)NC(=O)[C@H](CCCCN)NC(=O)[C@H](C(C)C)NC(=O)[C@H](CCCCN)NC(=O)[C@H](CC(C)C)NC(=O)[C@@H]1CCCN1C(=O)[C@@H](Cc1ccccc1)NC(=O)[C@H](C(C)C)NC(=O)[C@H](CCCCN)NC(=O)[C@H](CC(C)C)NC(=O)[C@H](CCCCN)NC(=O)[C@H](C(C)C)NC2=O | 9 µM (≈ 16 µg/mL) | 36 µM (≈ 64 µg/mL) | 5 µM | < 1 µM | 0.2 | 0.1 |  |
